Only some compounds are listed: those with a hit (about 3.9% of all), similar ones and a draw of the others.
TAAR1 antag: antagonists of human TAAR1; Q96RJ0; CHO RD-HGA16 TAAR1, Fluo-8 calcium fluorescence, antagonist; inhibition, % at 3 µM; hit rate 1.5% among 360,000;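 active = inhibition above a per-plate cutoff, the mean inhibition of test compounds on that plate plus 3 SD, cut at about 49% in these data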;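 also: 0% = DMSO plus EC80 beta-PEA response and 100% = DMSO alone without agonist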
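Test system: CHO RD-HGA16 cells bearing hTAAR1 | Reagent: β-PEA, EC80 | Compound dosing: 3 µM, single point | Schedule: Dye loading 75 min at 37 °C, then 30 min room temperature | Signal: Calcium fluorescence with Fluo-8 | Evaluation: Percent inhibition of PEA-evoked calcium signal, max/basal emission ratio | Control set: DMSO-only wells and EC80 β-PEA-stimulated wells | Repeats: Singlicate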
TMEM16A inh: mouse TMEM16A channel inhibition, primary screen; AID 588511; normalized B-score (activity score, 25-100; higher = stronger inhibition) at 10 µM; hit rate 1.2% among 310,000; HEK293 TMEM16A/YFP iodide influx fluorescence, ionomycin;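 active = ratio plate-corrected score three or more library SD toward inhibition, starting fluorescence score within five deviations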;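 also: score derived from kinetic fluorescence span divided by baseline fluorescence per well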
TAAR1 agonist: agonists of human TAAR1; Q96RJ0; CHO RD-HGA16 TAAR1, Fluo-8 calcium fluorescence; vehicle wells 0%, saturating PEA agonist 100%; hit rate 0.99% among 360,000; activation, % at 3 µM;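 active = activation above the mean activation of all test compounds in the run plus 3 SD, cut at about 38% in these data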
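Repeats: no replicates (n 1) | Material: CHO-derived RD-HGA16 cells with stable Gα16 and human TAAR1 | Technique: Kinetic Fluo-8 calcium fluorescence | Schedule: 17-24 h seeding, 75 min 37 °C dye, 30 min RT | Evaluation: % activation from peak over basal fluorescence ratio, DMSO-to-PEA scaled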
CRFR2-BP antag: antagonists of CRF-binding protein/CRF-R2 receptor complex. HEK293 CRF-R2/CRF-BP, CRF-induced calcium fluorescence. inhibition, % at 11.8 µM. hit rate 0.59% among 350,000;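 active = inhibition of the ligand-induced calcium signal above about 50% at the single tested concentration, limit read from the data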
CRFR2-BP ag: agonists of human CRF-binding protein/CRF-R2 receptor complex; HEK293 CRF-R2/CRF-BP, calcium dye fluorescence (FLIPR); percent of saturating CRF peptide response; activation, % at 13.2 µM; hit rate 0.46% among 350,000;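 active = activation of at least 50%, plus an integration ratio under a set limit after plate pattern correction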;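 also: plate controls were neutral control wells without compound for no effect and CRF at EC100 for full effect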
ANO1 activ: activates or potentiates the mouse TMEM16A chloride channel. hit rate 0.3% among 340,000. HEK293 TMEM16A/YFP-H148Q/I152L, iodide quench fluorescence; active compounds read low. Q8BHY3. B-score at 10 µM;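 active = fluorescence-ratio B-score plate-corrected deviation score at least 3 library SD below zero, with starting fluorescence score within 5 deviations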;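 also: channel opened by trigger with iodide after compound preincubation; score built on the fluorescence ratio of max minus min over baseline; more negative score means more quench and so TMEM16A activation or potentiation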
TAAR1 ag confirm: human TAAR1 agonism, confirmed; shares compounds with TAAR1 agonist; CHO RD-HGA16 TAAR1, Fluo-8 calcium fluorescence; scaled: DMSO 0%, maximal phenethylamine 100%; activation, % at 3 µM; hit rate 82% among 2,400; AID 651783;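 active = activation above a cutoff set at the run's mean compound activation plus 3 SD, cut at about 39% in these data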
Ga16 nonsel ag: nonselective agonist in parental cells, TAAR1 agonist counter-screen. CHO-Ga16 parental, Fluo-8 calcium fluorescence; normalized to maximal ATP response, DMSO zero. shares compounds with TAAR1 agonist. AID 651787. activation, % at 3 µM. hit rate 50% among 2,400;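 active = activation above the run cutoff, the mean activation over all tested wells plus 3 SD, cut at about 12% in these data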;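 also: 0% = DMSO wells and 100% = maximal ATP response on the peak over basal ratio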
TAAR1 desensitize: human TAAR1 agonist that also desensitizes the receptor. shares compounds with TAAR1 agonist. CHO RD-HGA16 hTAAR1, Fluo-8 calcium, beta-PEA response inhibition. inhibition, % at 3 µM. hit rate 46% among 2,400. AID 651951;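 active = inhibition above the run cutoff, the mean inhibition of all test compounds plus 3 SD, cut at about 49% in these data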;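 also: beta-PEA stimulus applied at its EC80; loss of beta-PEA calcium signal after compound pretreatment read as receptor desensitization; 0% = DMSO with beta-PEA at EC80 and 100% = DMSO alone without agonist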
Ga16 antag count: counter-screen for TAAR1 agonists: nonselective Ga16 antagonists; shares compounds with TAAR1 agonist; CHO-Ga16 ATP-induced calcium, Fluo-8 fluorescence; inhibition, % at 3 µM; hit rate 39% among 2,400;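 active = inhibition above the plate's mean compound inhibition plus 3 SD, computed per plate, cut at about 22% in these data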;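 also: 0% = EC80 ATP with DMSO and 100% = DMSO wells without ATP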
* = called active by the depositor.

How did CSc1ccc(S(=O)(=O)N2CCC(C(=O)N3CCc4ccccc4C3)CC2)cc1 do in these assays?
TAAR1 antag: 2; TMEM16A inh: inactive; TAAR1 agonist: 12; CRFR2-BP antag: 6; CRFR2-BP ag: 1; ANO1 activ: inactive

How did CN(C)CCOC1(Cc2ccc(F)cc2)CCC(C(C)(C)C)CC1 (stereo unspecified) do in these assays?
TAAR1 antag: 25; TAAR1 agonist: 56*; CRFR2-BP antag: -56; CRFR2-BP ag: 8; ANO1 activ: inactive; TAAR1 ag confirm: 51*; Ga16 nonsel ag: 34*; TAAR1 desensitize: 34; Ga16 antag count: 23*

How did Cc1cc(C)c2nc(-c3ccccn3)cc(C(=O)N3CCCC3)c2c1 do in these assays?
TAAR1 antag: -25; TMEM16A inh: inactive; TAAR1 agonist: 4; CRFR2-BP antag: 1; CRFR2-BP ag: -1; ANO1 activ: inactive

Results for CCOC(=O)[C@]12CCCC=C1N(CCC1=CCCCC1)C(=O)[C@H](CC(=O)NCCc1ccccc1OC)C2 ?
TAAR1 antag: 38; TAAR1 agonist: 58*; TAAR1 ag confirm: 75*; Ga16 nonsel ag: 0; TAAR1 desensitize: 60*; Ga16 antag count: 9

Results for O=C(NCc1cccs1)c1cc(-c2ccccc2)on1 ?
TAAR1 antag: 40; TMEM16A inh: inactive; TAAR1 agonist: 57*; CRFR2-BP antag: -7; CRFR2-BP ag: -1; ANO1 activ: inactive; TAAR1 ag confirm: 28; Ga16 nonsel ag: 19*; TAAR1 desensitize: 14; Ga16 antag count: 23*

What do the screens show for `Cc1nc2c(C(=O)NCCc3ccccc3Cl)c[nH]n2c(=O)c1Cl`?
TAAR1 antag: 61*; TMEM16A inh: inactive; TAAR1 agonist: 84*; CRFR2-BP antag: 36; CRFR2-BP ag: 5; ANO1 activ: inactive; TAAR1 ag confirm: 80*; Ga16 nonsel ag: 14*; TAAR1 desensitize: 83*; Ga16 antag count: 5

How did CCOc1cc(N2CCOCC2)c(OCC)cc1NC(=O)c1ccc(OC(C)C)cc1 do in these assays?
TAAR1 antag: 4; TMEM16A inh: inactive; TAAR1 agonist: 0; CRFR2-BP antag: 19; CRFR2-BP ag: -3; ANO1 activ: inactive

How did CC(=O)Nc1ccc(N=Cc2c(O)c3ccccc3oc2=O)cc1 do in these assays?
TAAR1 antag: 1; TMEM16A inh: inactive; TAAR1 agonist: -1; CRFR2-BP antag: -3; CRFR2-BP ag: 4; ANO1 activ: inactive

Results for COc1cc(CC(=O)NCc2ccco2)cc(OC)c1OC ?
TAAR1 antag: -5; TMEM16A inh: inactive; TAAR1 agonist: 6; CRFR2-BP antag: -1; CRFR2-BP ag: 4; ANO1 activ: inactive

Results for O=C(CCC(=O)N/N=C/c1ccccc1O)NCc1ccccc1 ?
TAAR1 antag: 20; TMEM16A inh: inactive; TAAR1 agonist: 42*; CRFR2-BP antag: -13; CRFR2-BP ag: -1; ANO1 activ: inactive; TAAR1 ag confirm: 57*; Ga16 nonsel ag: 0; TAAR1 desensitize: 35; Ga16 antag count: 4

Screens deposited in PubChem by several laboratories.
